Reference: ChEMBL document CHEMBL1135874, “Novel agents combining platelet activating factor (PAF) receptor antagonist with thromboxane synthase inhibitor (TxSI)” (Bioorg Med Chem Lett, 2002)

What was measured:
[1] = biological target: Platelet-activating factor receptor (Mus musculus) (UniProt Q62035); experiment: Antagonism of Platelet activating factor (PAF) activity in mice after oral administration, assayed by PAF-induced death; assay type: functional, organism-based
In short: (§1)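 Mice dosed with test agent intravenously or orally, then injected with a lethal dose of PAF. Protection from PAF-induced death was scored. ED50 was taken as the dose that reduced mortality by 50%. Oral testing used the same method as intravenous testing.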

[2] = biological target: Platelet-activating factor receptor (Mus musculus) (UniProt Q62035); experiment: Antagonism of Platelet activating factor (PAF)in mice after Intravenous administration, assayed by PAF-induced death; assay type: functional, organism-based; in short: as §1
[3] = Inhibition of Platelet activating factor (PAF)- induced platelet aggregation in rabbit platelet rich plasma (PRP); assay type: functional
Thromboxane-A synthase = biological target: T1, Thromboxane-A synthase (Homo sapiens, UniProt P24557); experiment: In vitro inhibition of thromboxane synthase (TXA2) in human platelet microsomes [reduced formation of TXB2 from prostaglandin H2(PGH2)]; assay type: functional, Microsome
T1 sequence (P24557 whole entry): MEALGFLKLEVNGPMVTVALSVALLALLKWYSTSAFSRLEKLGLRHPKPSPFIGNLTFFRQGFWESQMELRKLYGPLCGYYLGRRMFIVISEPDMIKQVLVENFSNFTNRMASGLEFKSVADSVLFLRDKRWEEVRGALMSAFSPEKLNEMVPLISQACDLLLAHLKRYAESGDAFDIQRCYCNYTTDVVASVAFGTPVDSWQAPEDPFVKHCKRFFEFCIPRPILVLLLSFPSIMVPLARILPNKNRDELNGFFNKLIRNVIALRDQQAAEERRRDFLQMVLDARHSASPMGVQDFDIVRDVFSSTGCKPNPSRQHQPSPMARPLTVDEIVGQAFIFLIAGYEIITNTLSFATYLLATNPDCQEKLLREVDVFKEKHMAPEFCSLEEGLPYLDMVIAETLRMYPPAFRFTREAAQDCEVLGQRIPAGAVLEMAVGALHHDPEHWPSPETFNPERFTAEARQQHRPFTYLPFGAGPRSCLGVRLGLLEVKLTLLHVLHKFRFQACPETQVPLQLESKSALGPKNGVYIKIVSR

[4] = biological target: T2, Thromboxane-A synthase (Rattus norvegicus) (UniProt P49430); experiment: Thromboxane synthase inhibitor (TxSI) activity assessed by ex vivo inhibition of serum TXB2 production in rat after Intravenous administration; assay type: functional, organism-based
T2 sequence (whole entry): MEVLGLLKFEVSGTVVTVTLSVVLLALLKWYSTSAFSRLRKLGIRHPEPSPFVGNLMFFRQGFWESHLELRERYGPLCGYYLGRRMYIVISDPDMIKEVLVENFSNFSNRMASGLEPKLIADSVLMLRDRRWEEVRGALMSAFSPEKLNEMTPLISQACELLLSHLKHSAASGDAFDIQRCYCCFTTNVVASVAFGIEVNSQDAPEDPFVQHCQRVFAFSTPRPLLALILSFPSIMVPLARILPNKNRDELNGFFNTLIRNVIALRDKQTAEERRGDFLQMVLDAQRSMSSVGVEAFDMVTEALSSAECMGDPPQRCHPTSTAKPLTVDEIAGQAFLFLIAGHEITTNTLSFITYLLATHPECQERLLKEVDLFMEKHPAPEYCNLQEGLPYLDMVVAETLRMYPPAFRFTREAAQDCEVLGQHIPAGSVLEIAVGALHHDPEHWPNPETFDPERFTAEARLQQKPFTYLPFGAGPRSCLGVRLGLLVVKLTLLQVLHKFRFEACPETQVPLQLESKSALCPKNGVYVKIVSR
In short: (§2)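 Rats dosed intravenously or orally. Blood was then taken, and serum TxB2 production was measured ex vivo. Values are reported as ED50 doses in mg/kg. Oral testing used the same method as intravenous testing.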

[5] = biological target: T2, Thromboxane-A synthase (Rattus norvegicus); experiment: Thromboxane synthase inhibitor (TxSI) activity was assessed by ex vivo inhibition of serum TXB2 production in rat after oral administration; assay type: functional, organism-based; in short: as §2

Platelet-activating factor receptor (Mus musculus), sequence (Q62035 whole entry): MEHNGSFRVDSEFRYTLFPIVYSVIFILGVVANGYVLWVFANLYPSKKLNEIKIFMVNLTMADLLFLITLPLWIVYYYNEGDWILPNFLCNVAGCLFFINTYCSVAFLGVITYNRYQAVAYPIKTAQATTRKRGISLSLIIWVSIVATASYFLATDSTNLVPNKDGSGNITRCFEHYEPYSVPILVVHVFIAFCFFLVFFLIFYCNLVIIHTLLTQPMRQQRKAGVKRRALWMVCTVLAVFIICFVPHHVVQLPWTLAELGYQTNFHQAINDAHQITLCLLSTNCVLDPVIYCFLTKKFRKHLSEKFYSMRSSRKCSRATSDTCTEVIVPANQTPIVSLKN

SMILES | ED50 [1] [mg/kg] | ED50 [2] [mg/kg] | IC50 [3] [nM] | IC50 (Thromboxane-A synthase; read-out: IC50) [nM] | ED50 [4] [mg/kg] | ED50 [5] [mg/kg] | IC50 (Thromboxane-A synthase)
CCCNC(=O)CCCCO/N=C(/c1cccnc1)c1cccc(CN2CCc3c(sc4c3C(c3ccccc3Cl)=NC(C)c3nnc(C)n3-4)C2)c1 (centres undefined) | > 10 | 0.54 | 71 | 540 | > 1 | – | –
CCOC(=O)CCCCO/N=C(/c1cccnc1)c1ccccc1C(=O)N1CCc2c(sc3c2C(c2ccccc2Cl)=NC(C)c2nnc(C)n2-3)C1 (centres undefined) | > 10 | 2.4 | 200 | > 1000 | > 1 | – | –
CCOC(=O)CCCCO/N=C(\c1ccc(CC(=O)N2CCc3c(sc4c3C(c3ccccc3Cl)=NC(C)c3nnc(C)n3-4)C2)cc1)c1cccnc1 (centres undefined) | > 10 | 4.2 | 85 | 69 | > 1 | – | –
CCOC(=O)CCCCO/N=C(\c1ccc(COCC(=O)N2CCc3c(sc4c3C(c3ccccc3Cl)=NC(C)c3nnc(C)n3-4)C2)cc1)c1cccnc1 (centres undefined) | > 10 | 4.2 | 60 | 58 | > 1 | – | –
CCOC(=O)CCCC/C=C(/c1cccnc1)c1cccc(CN2CCc3c(sc4c3C(c3ccccc3Cl)=NC(C)c3nnc(C)n3-4)C2)c1 (centres undefined) | > 10 | 0.6 | 39 | 68 | 0.71 | 3.2 | –
CCOC(=O)CCCCO/N=C(/c1cccnc1)c1cccc(CN2CCc3c(sc4c3C(c3ccccc3Cl)=NCc3nnc(C)n3-4)C2)c1 | > 10 | 0.8 | 200 | 65 | 0.1 | > 10 | –
O=C(O)CCCC/C=C(/c1ccccc1)c1cccnc1 | – | – | – | – | 0.01 | 0.05 | –
CCOC(=O)C1=C(c2ccc(-n3c(C)nc4cnccc43)cc2)NC(C)=C(C(=O)Nc2ccccn2)C1c1ccccc1Cl (centres undefined) | 1.55 | 0.1 | – | – | – | – | Not Active
CCOC(=O)CCCCO/N=C(/c1cccnc1)c1cccc(CCCC(=O)N2CCc3c(sc4c3C(c3ccccc3Cl)=NC(C)c3nnc(C)n3-4)C2)c1 (centres undefined) | > 10 | 1.05 | 39 | 41 | > 1 | – | –
Cc1nnc2n1-c1sc3c(c1C(c1ccccc1Cl)=NC2C)CCN(Cc1cccc(/C(=N\OCCCCC(=O)O)c2cccnc2)c1)C3 (centres undefined) | > 10 | 0.47 | 980 | 24 | 1 | 10 | –
O=C(O)/C=C/c1ccc(Cn2ccnc2)cc1 | – | – | – | – | 0.02 | 0.1 | –
CCOC(=O)CCCCO/N=C(/c1cccnc1)c1cccc(CCCCN2CCc3c(sc4c3C(c3ccccc3Cl)=NC(C)c3nnc(C)n3-4)C2)c1 (centres undefined) | > 10 | 0.38 | 54 | 21 | 0.53 | 6.9 | –
Cc1nnc2n1-c1sc3c(c1C(c1ccccc1Cl)=NC2C)CCN(Cc1cccc(/C(=N\OCCCCC(=O)OCCN2CCOCC2)c2cccnc2)c1)C3 (centres undefined) | > 10 | 0.54 | 81 | 151 | 0.77 | 8.9 | –
CCOC(=O)CCCCO/N=C(\c1ccc(CN2CCc3c(sc4c3C(c3ccccc3Cl)=NC(C)c3nnc(C)n3-4)C2)cc1)c1cccnc1 (centres undefined) | > 10 | 1.35 | 46 | 80 | 1 | > 10 | –
CCOC(=O)CCCC/C=C(\c1ccc(CN2CCc3c(sc4c3C(c3ccccc3Cl)=NC(C)c3nnc(C)n3-4)C2)cc1)c1cccnc1 (centres undefined) | 1.6 | 0.55 | 32 | 72 | 1 | 5.2 | –
Cc1nnc2n1-c1sc3c(c1C(c1ccccc1Cl)=NC2C)CCNC3 (centres undefined) | – | > 5 | 245 | > 1000 | – | – | –
CCOC(=O)CCCCO/N=C(\c1ccccc1)c1cccnc1 | – | – | – | 1 | 0.01 | > 0.1 | –
Cc1nnc2n1-c1sc3c(c1C(c1ccccc1Cl)=NC2C)CCN(Cc1cccc(/C(=N\OCCCCC(=O)OCc2ccccc2)c2cccnc2)c1)C3 (centres undefined) | > 10 | 0.54 | 98 | 465 | > 1 | – | –
CCOC(=O)CCCCO/N=C(/c1cccnc1)c1cccc(C(=O)N2CCc3c(sc4c3C(c3ccccc3Cl)=NC(C)c3nnc(C)n3-4)C2)c1 (centres undefined) | 2.3 | 0.47 | 60 | – | > 1 | – | –
CCOC(=O)CCCCO/N=C(/c1cccnc1)c1cccc(CN2CCc3c(sc4c3C(c3ccccc3Cl)=NC(C)c3nnc(C)n3-4)C2)c1 (centres undefined) | > 10 | 0.2 | 47 | 59 | 0.1 | > 10 | –
Cc1nnc2n1-c1sc3c(c1C(c1ccccc1Cl)=NC2C)CCN(Cc1cccc(/C(=N\OCCCCC(=O)OCCCc2cccnc2)c2cccnc2)c1)C3 (centres undefined) | > 10 | 0.54 | 65 | > 1000 | > 1 | – | –
CCOC(=O)CCCCO/N=C(\c1ccc(C(=O)N2CCc3c(sc4c3C(c3ccccc3Cl)=NC(C)c3nnc(C)n3-4)C2)cc1)c1cccnc1 (centres undefined) | 0.5 | 0.2 | 100 | – | > 1 | – | –
